Assay results as given in ChEMBL document CHEMBL1131239, “Orally active benzamide antipsychotic agents with affinity for dopamine D2, serotonin 5-HT1A, and adrenergic alpha1 receptors” (J Med Chem, 1998).

Legend:
[1] = biological target: T1, 5-hydroxytryptamine receptor 1A (Rattus norvegicus, UniProt P19327); assay: Compound was evaluated for its binding affinity against 5-hydroxytryptamine 1A receptor from rat cerebral cortex; format: tissue-based
T1 sequence (P19327 whole entry): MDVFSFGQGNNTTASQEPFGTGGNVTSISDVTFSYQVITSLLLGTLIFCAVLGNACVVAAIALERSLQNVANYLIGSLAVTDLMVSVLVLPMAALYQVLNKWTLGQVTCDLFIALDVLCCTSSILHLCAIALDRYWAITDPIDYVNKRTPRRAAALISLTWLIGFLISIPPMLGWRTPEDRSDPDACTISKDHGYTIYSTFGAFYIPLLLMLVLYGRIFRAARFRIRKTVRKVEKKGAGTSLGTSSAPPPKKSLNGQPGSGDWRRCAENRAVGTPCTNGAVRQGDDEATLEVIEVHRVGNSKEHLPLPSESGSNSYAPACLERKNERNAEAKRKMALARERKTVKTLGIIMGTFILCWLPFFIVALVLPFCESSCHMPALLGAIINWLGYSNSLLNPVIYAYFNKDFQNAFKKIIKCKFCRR

[2] = biological target: T2, Adrenergic receptor alpha-1 (Rattus norvegicus, UniProt P15823+P23944+P43140); assay: Binding affinity against Alpha-1 adrenergic receptor from rat cerebral cortex; format: tissue-based
T2 sequence (P15823 whole entry): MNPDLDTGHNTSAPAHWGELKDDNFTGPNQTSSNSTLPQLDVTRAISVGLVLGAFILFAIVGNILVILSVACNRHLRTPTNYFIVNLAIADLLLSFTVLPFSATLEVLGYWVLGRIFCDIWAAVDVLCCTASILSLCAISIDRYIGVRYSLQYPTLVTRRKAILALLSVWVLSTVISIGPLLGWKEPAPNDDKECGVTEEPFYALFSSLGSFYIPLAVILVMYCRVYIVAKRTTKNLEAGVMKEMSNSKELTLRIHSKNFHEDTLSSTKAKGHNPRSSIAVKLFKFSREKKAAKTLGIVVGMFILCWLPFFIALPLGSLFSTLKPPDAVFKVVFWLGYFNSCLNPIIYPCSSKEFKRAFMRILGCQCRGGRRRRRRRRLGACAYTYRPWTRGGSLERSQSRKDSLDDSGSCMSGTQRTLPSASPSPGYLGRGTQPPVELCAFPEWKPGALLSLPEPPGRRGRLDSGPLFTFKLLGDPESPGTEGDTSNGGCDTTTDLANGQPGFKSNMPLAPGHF
T2 sequence (P23944 whole entry): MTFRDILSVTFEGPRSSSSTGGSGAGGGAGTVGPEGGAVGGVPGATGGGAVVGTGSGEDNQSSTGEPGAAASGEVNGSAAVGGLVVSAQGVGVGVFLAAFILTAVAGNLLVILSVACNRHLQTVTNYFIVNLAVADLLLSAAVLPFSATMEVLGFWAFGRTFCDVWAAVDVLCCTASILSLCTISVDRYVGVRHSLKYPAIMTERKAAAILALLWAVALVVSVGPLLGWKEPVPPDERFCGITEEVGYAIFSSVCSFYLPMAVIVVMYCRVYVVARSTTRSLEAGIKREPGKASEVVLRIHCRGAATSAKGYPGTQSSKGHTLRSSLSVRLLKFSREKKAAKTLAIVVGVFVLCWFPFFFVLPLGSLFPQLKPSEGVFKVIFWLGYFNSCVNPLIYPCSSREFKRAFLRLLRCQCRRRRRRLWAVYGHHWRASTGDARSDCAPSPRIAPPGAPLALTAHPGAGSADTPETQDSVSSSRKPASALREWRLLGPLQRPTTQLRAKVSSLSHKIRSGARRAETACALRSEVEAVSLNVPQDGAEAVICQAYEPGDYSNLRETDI
T2 sequence (P43140 whole entry): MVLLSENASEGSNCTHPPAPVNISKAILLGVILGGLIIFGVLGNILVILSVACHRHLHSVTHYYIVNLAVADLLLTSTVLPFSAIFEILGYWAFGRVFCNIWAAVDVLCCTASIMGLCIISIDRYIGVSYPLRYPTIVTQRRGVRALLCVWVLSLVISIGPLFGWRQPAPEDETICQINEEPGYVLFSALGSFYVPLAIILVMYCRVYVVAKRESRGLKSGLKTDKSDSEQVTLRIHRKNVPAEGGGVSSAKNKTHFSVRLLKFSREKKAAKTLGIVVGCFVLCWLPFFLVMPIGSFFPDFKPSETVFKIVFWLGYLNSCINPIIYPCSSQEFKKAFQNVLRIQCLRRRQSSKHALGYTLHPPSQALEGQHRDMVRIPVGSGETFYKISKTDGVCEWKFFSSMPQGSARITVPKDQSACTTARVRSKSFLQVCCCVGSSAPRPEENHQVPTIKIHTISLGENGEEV

Rattus norvegicus [3] = assay: compound was tested for antipsychotic activity by conditioned avoidance response(CAR) assay in rats with a pretreatment period of 30 min upon intra peritoneal administration at a concentration of 15 mg/kg.; format: functional
Rattus norvegicus [4] = assay: compound was tested for antipsychotic activity by conditioned avoidance response(CAR) assay in rats with a pretreatment period of 30 min upon intra peritoneal administration at a concentration of 1 mg/kg.; format: functional
Outline: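 Trained rats (N = 4) were run in 1-h sessions on two consecutive days, with the experimenter blind to drug and dose. Fed rats had food and water until placed in the test chambers. Fasted rats had no food overnight before the experiment.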

Rattus norvegicus [5] = assay: Percent catalepsy in male Spargue-Dawley rat at pretreatment time 240 mins and when administered ip at dose 50 mg/kg; format: functional; details: route intraperitoneal
Outline: (§1)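 Catalepsy in rats, groups of five per drug treatment, scored blind to drug and dose. Each session included a saline or vehicle negative control and a haloperidol 2 mg/kg positive control. Deaths during the experiment were recorded in the catalepsy column as number dead out of five.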

Rattus norvegicus [6] = assay: compound was tested for antipsychotic activity by conditioned avoidance response(CAR) assay in rats with a pretreatment period of 30 min upon intra peritoneal administration at a concentration of 5 mg/kg.; format: functional
Outline: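 Rat conditioned avoidance test modified from Martin et al. Trained rats (N = 4) were run in 1-h sessions on two consecutive days. Fed animals had food and water until placed in the test chambers. Dosing was ip with 30 min pretreatment, and activity was expressed as percent inhibition at the stated dose.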

Rattus norvegicus [7] = assay: Percent catalepsy in male Spargue-Dawley rat at pretreatment time 60 mins and when administered ip at dose 50 mg/kg; format: functional; details: route intraperitoneal; outline: as §1
Rattus norvegicus [8] = assay: compound was tested for antipsychotic activity by conditioned avoidance response(CAR) assay in rats with a pretreatment period of 60 min upon peroral administration at a concentration of 20 mg/kg.; format: functional; details: route oral

Row | Compound | Ki [1] | Ki [2] | inhibition in vivo at 15 mg/kg (Rattus norvegicus [3]) | inhibition in vivo at 1 mg/kg (Rattus norvegicus [4]) | Catalepsy (Rattus norvegicus [5]) | inhibition in vivo at 5 mg/kg (Rattus norvegicus [6]) | Catalepsy (Rattus norvegicus [7]) | inhibition in vivo at 20 mg/kg (Rattus norvegicus [8])
1 | CC(C)Oc1ccccc1N1CCN(Cc2cccc(C(=O)N3CCC3)c2)CC1 | 3.4 nM | 1.2 nM | -87% |  |  |  |  | 
2 | CC(C)Oc1ccccc1N1CCN(Cc2cccc(C(=O)N(C)C3CCCCC3)c2)CC1 | 1.2 nM | 1.2 nM |  | -9.3% | 58.1% | -98.9% | 0% | 
3 | CCCc1ccccc1N1CCN(Cc2cccc(C(=O)N3CCCCC3)c2)CC1 | 9.1 nM | 16 nM | -0.7% |  |  |  |  | 
4 | O=C(c1cccc(CN2CCN(c3ccccc3Cl)CC2)c1)N1CCCCC1 | 8.2 nM | 16 nM | -68.6% |  |  | -67.9% |  | 
5 | COCCN1CCN(Cc2cccc(C(=O)N3CCCCCC3)c2)CC1 |  | > 1000 nM |  |  |  |  |  | 
6 | CC(C)Oc1ccccc1N1CCN(Cc2cccc(C(=O)N3CCOCC3)c2)CC1 | 3.2 nM | 29 nM |  | -94.5% |  | -95.4% |  | -96.2%
7 | O=C(c1cccc(CN2CCN(c3ccccc3C(F)(F)F)CC2)c1)N1CCCCC1 | 0.8 nM | 3.3 nM | -59.7% |  |  | -5.5% |  | 
8 | O=C(c1cccc(CN2CCN(c3ccccc3)CC2)c1)N1CCCCC1 | 7.2 nM | 44 nM | -82.1% |  |  | -2.2% |  | 
9 | CCCCN(CCCC)C(=O)c1cccc(CN2CCN(c3ccccc3OC(C)C)CC2)c1 | 0.8 nM | 3.3 nM | -5.6% |  |  |  |  | 
10 | O=C(c1cccc(CN2CCN(CCO)CC2)c1)N1CCCCCC1 |  | > 1000 nM |  |  |  | -2.1% |  | 
11 | O=C(c1cccc(CN2CCN(c3cccc4ccccc34)CC2)c1)N1CCCCC1 | 1.8 nM | 57 nM | -18.8% |  |  |  |  | 
12 | CN1CCN(Cc2cccc(C(=O)N3CCCCC3)c2)CC1 |  | > 1000 nM | 0.4% |  |  |  |  | 
13 | CC(C)Oc1ccccc1N1CCN(Cc2cccc(C(N)=O)c2)CC1 | 18 nM | 11.4 nM |  | -3% |  | -88.5% |  | -1.1%
14 | CC(C)Oc1ccccc1N1CCN(Cc2cccc(C(=S)N3CCCCC3)c2)CC1 | 1.1 nM | 2.3 nM |  |  |  | -71.6% |  | 
15 | CC(C)Oc1ccccc1N1CCN(Cc2cccc(C(=O)NC3CCCCC3)c2)CC1 | 4.1 nM | 3.4 nM | -86.2% |  |  | -17.6% |  | 
16 | O=C(c1cccc(CN2CCN(c3ncccn3)CC2)c1)N1CCCCC1 | 12 nM |  | -6.8% |  |  | -17.9% |  | 
17 | CC(C)Oc1cc(F)ccc1N1CCN(Cc2cccc(C(=O)N3CCCCC3)c2)CC1 | 4.2 nM | 6 nM |  | -22.6% | 50% | -82.6% | 45.2% | 
18 | O=C(c1cccc(CN2CCN(c3cccc(C(F)(F)F)c3)CC2)c1)N1CCCCC1 | 2.3 nM | 562 nM | -71.6% |  |  | -3.7% |  | 
19 | CC(C)Oc1ccccc1C1(O)CCN(Cc2cccc(C(=O)N3CCCCC3)c2)CC1 | > 1000 nM | 110 nM |  |  |  | 0.9% |  | 
20 | O=C(c1cccc(CN2CCN(c3ccc4ccoc4c3)CC2)c1)N1CCCCC1 | 0.21 nM | 13 nM |  |  |  | -82.4% |  | 
21 | CC(C)Oc1ccccc1N1CCN(Cc2cccc(C(=O)Nc3ccc(F)cc3)c2)CC1 | 11 nM | 11 nM | -2.5% |  |  |  |  | 
22 | N#Cc1ccccc1N1CCN(Cc2cccc(C(=O)N3CCCCC3)c2)CC1 | 2.5 nM | 19 nM |  | -5.3% |  | -73.9% |  | -5.4%
23 | O=C(c1cccc(CN2CCN(c3ccccc3F)CC2)c1)N1CCCCC1 | 16 nM | 27 nM | -84.3% |  |  |  |  | 
24 | CCN1CCCC1CNC(=O)c1cccc(CN2CCN(c3ccccc3OC(C)C)CC2)c1 (stereo not drawn) | 121 nM | 486 nM | -74.9% |  |  | -19.4% |  | 
25 | O=C(c1cccc(CN2CCN(c3ccc(Cl)cc3)CC2)c1)N1CCCCC1 | 121 nM | 486 nM | -4.7% |  |  |  |  | 
26 | O=C(c1cccc(CN2CCN(c3cccc([N+](=O)[O-])c3)CC2)c1)N1CCCCC1 | 24 nM | > 1000 nM | -77.7% |  |  | -1.3% |  | 
